Data set [1] addresses T1, ATP-dependent translocase ABCB1 (Homo sapiens, UniProt P08183). Kind of data set: Inhibition of ABCB1 in human KBV1 cells assessed as potentiation of vincristine-induced cytotoxicity by measuring vincristine resistance ratio at 200 nM after 72 hrs by MTT assay relative to parental KB-3-1 cells (reference value: 356). The data set is classed as cell-based. The following applies: kbv1, 72 h, 0.2 µM. In outline:
(§1)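 Cells were kept in drug-free DMEM with 10% FCS for 7 days before assay, then plated at 5000 cells/well for 24 h. Drug at various concentrations was added with a nontoxic fixed level of modulator for 72 h, and the read-out was MTT. IC50 came from fitted curves (≥3 experiments). RR = IC50 of the resistant line / IC50 of the parental line.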
In general terms: Tetrazolium dyes change colour on reduction, which living cells bring about.

Data set [2] deals with T1, ATP-dependent translocase ABCB1. Kind of data set: Inhibition of ABCB1 in human NCI-ADR-RES cells assessed as potentiation of colchicine-induced cytotoxicity by measuring colchicine resistance ratio at 200 nM after 72 hrs by MTT assay relative to parental OVCAR8 cells (reference value: 59). The following applies: ovcar-8, 72 h, 0.2 µM. The data set is classed as cell-based. Summed up: as §1

Data set [3] shares this target. Kind of data set: Inhibition of ABCB1 in human NCI-ADR-RES cells assessed as potentiation of vincristine-induced cytotoxicity by measuring vincristine resistance ratio at 200 nM after 72 hrs by MTT assay relative to parental OVCAR8 cells (reference value: 435). Type of data set: cell-based. Particulars: ovcar-8, 72 h, 0.2 µM. In outline:
as §1

Data set [4] relates to KB 3-1. As to the kind of experiment: Potentiation of colchicine-induced apoptosis in human KB-3-1 cells assessed as early apoptotic cells at 1 uM after 48 hrs by Annexin V-FITC/propidium iodide staining based FACS analysis (reference value: 30.5%). The data set is classed as functional. On the technique in general: In flow cytometry, cells or beads pass a laser one at a time.

Data set [5] concerns KB 3-1. As to the kind of experiment: Potentiation of colchicine-induced apoptosis in human KB-3-1 cells assessed as late apoptotic cells at 1 uM after 48 hrs by Annexin V-FITC/propidium iodide staining based FACS analysis (reference value: 25.7%). Type of data set: functional.
Data set [6] concerns the target T1, ATP-dependent translocase ABCB1. As to the kind of experiment: Induction of Vanadate-sensitive ABCB1 (unknown origin) assessed as ATPase activity by measuring concentration required for 50% maximal stimulation by Pgp-glo assay. Summed up:
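Vanadate-sensitive ABCB1 ATPase activity was measured with the Pgp-Glo system using […], across 0–1 μM test compound. Points are the mean of at least three independent experiments.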

T1 sequence (P08183 whole entry): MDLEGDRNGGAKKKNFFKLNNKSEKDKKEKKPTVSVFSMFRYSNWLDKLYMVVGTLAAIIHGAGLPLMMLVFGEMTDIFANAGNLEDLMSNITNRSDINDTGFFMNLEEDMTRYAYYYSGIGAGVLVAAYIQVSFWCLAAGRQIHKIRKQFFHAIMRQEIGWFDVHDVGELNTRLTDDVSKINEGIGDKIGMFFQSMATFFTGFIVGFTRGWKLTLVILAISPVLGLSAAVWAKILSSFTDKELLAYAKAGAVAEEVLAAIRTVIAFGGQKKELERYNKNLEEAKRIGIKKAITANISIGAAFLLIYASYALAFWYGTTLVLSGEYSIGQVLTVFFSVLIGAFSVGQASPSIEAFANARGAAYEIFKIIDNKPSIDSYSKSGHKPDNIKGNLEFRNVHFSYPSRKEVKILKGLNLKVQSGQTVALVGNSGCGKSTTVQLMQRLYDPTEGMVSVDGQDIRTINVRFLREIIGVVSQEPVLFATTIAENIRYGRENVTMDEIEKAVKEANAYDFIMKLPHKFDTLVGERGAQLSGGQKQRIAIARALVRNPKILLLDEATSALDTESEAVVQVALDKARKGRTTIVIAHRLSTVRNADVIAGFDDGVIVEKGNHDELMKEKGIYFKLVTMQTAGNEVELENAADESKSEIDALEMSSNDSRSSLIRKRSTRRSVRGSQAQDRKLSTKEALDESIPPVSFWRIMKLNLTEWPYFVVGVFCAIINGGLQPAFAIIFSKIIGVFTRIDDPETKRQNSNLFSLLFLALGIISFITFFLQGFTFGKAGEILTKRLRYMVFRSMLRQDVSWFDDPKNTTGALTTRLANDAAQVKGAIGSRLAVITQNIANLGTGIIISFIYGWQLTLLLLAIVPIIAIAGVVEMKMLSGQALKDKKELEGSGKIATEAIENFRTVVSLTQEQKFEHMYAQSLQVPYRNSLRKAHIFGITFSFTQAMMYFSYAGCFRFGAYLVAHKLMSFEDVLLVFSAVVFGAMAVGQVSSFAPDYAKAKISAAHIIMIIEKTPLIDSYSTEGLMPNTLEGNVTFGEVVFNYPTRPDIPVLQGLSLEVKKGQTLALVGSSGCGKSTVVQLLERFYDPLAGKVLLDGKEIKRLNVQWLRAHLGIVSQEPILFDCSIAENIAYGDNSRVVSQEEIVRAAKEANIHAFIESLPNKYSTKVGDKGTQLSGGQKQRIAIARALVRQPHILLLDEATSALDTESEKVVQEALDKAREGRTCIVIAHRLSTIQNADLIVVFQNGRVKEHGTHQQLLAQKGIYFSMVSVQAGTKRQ

As to `COc1ccc2cc1Oc1ccc(cc1)C[C@H]1c3cc(c(OC)cc3CCN1C)Oc1c(OC)c(OC)c(OC)c3c1[C@H](C2)N(C)CC3` [HERNANDEZINE], the Ratio worked out at 34 in data set [1], 10 in data set [2] and 196 in data set [3]. Moreover, the Activity with KB 3-1 [4] is given as 31.1%; in the data set with KB 3-1 [5], 26.4%; in data set [6] (human) it was “Dose-dependent effect”. For the same compound, the EC50 in data set [6] (read-out: Activity) was 20 nM.
